Results gathered from unrelated publications.
Target: Serine/threonine-protein kinase 10 (STK10, Homo sapiens, UniProt O94804)

SMILES | observed | mode | method | cells | tested at | quantity | result
Cc1ccc(NC(=O)c2ccc(C)c(C(F)(F)F)c2)cc1C#Cc1nn(C2CCC(O)CC2)c2ncnc(N)c12 (centres unmarked) | cell-free assay |  |  |  | 10 µM | remaining signal | 16%
COc1cc(Cl)c(C(=O)N[C@@H](CN[C@H]2CC[C@@H](N)CC2)Cc2ccc(C#N)cc2)cc1-c1ccc(CN[C@H](C)c2ccc(C)cc2)o1 | enzyme activity | inhibitor |  |  | 1 µM | remaining activity | 110%
CNC(=O)c1cc2c(Oc3ccc(NC(=O)C4(C(=O)Nc5ccc(F)cc5)CC4)cc3)ccnc2cc1OC | enzyme activity | inhibitor | radiometric |  | 1 µM | inhibition | 75%
Cc1noc([C@H]2C[C@@H](c3ccc(C(F)(F)F)cc3)CN(C(=O)N3CCS(=O)(=O)C3)C2)n1 | cell-free assay |  | competition with immobilised ligand |  | 1 µM | remaining binding | 100%
CNC(=O)c1cc(Oc2ccc(NC(=O)Nc3ccc(Cl)c(C(F)(F)F)c3)cc2)ccn1 | enzyme activity | inhibitor |  |  | 10 µM | inhibition | 88%
NS(=O)(=O)c1cc(NC(=O)Cc2ccccc2)ccc1Oc1cccc(Cl)c1 | cell-free assay |  | competition with immobilised ligand |  | 1 µM | remaining binding | 65%
CCN(CC)CCNC(=O)c1c(C)[nH]c(/C=C2\C(=O)Nc3ccc(F)cc32)c1C | enzyme activity | inhibitor |  |  | 0.3 µM | inhibition | 37%
CCOCCn1cc(C(=O)Nc2ccc(-n3nc(-c4cccnc4)cc3C(F)(F)F)cn2)ccc1=O | cell-free assay |  | competition with immobilised ligand |  | 1 µM | remaining binding | 100%
O=C1Nc2ccc(Cl)cc2C1=Cc1cc(Cl)c(O)c(Cl)c1 | cell-free assay |  |  |  | 0.5 µM | remaining signal | 77.1%
C[C@@H](c1cccc(C#N)c1)n1cc(Cl)cc(C(N)=O)c1=N | cell-free assay |  | competition with immobilised ligand |  | 1 µM | remaining binding | 86%
Cc1cnn2ncc(-c3ccnc(N(C)C)n3)c2c1 | binding |  |  |  | 1 µM | remaining binding | 100%
O=C(Nc1cnn(-c2csc(C(=O)NC3COC3)c2)c1)Nc1c(F)cccc1Cl | enzyme activity | inhibitor |  |  | 5 µM | remaining activity | 89%
Cc1cnc(NC2CCOCC2)nc1-n1cnc(C(=O)NC(CN)c2cc(F)cc(Cl)c2)c1 (centres unmarked) | enzyme activity | inhibitor | radiometric |  | 1 µM | remaining activity | 87%
CCN1CCN(Cc2ccc(NC(=O)c3ccc(C)c(Oc4ccnc5[nH]ccc45)c3)cc2C(F)(F)F)CC1 | target engagement in cells | inhibitor | chemoproteomics | Huh-7 | 1 µM | inhibition | -148%
COc1cc2c(N3CCN(C(=O)Nc4ccc(OC(C)C)cc4)CC3)ncnc2cc1OCCCN1CCCCC1 | cell-free assay |  |  |  | 0.5 µM | remaining signal | 95%
O=C1CCc2cc(Nc3cc(OC4CCOCC4)c([N+](=O)[O-])cc3Cl)ccc2N1 | cell-free assay |  | competition with immobilised ligand |  | 1 µM | remaining binding | 100%
CCN1CCN(Cc2ccc(NC(=O)c3ccc(C)c(/C=C/c4cnc5[nH]ccc5c4OC)c3)cc2C(F)(F)F)CC1 | target engagement in cells | inhibitor | chemoproteomics | A-375 | 0.5 µM | inhibition | -69.1%
CCCS(=O)(=O)Nc1ccc(F)c(C(=O)c2c[nH]c3ncc(-c4ccc(Cl)cc4)cc23)c1F | enzyme activity | inhibitor |  |  | 1 µM | inhibition | < 10%
c1ccc(N2CCN(Cc3nc4ccccc4[nH]3)CC2)nc1 | binding |  | competition with immobilised ligand |  | 1 µM | remaining binding | 100%
CC(C)c1ccc(NC(=O)c2cccs2)c(-c2nc3ccccc3[nH]c2=O)c1 | enzyme activity | inhibitor |  |  | 1 µM | activity vs control | 103%
FC(F)(F)c1ccc2c(c1)nc(-c1cccnc1)n2C1CC1 | cell-free assay |  | competition with immobilised ligand |  | 1 µM | remaining binding | 100%
Cc1sc(C(=O)NC2COC2)cc1-n1cc(NC(=O)Nc2c(F)cccc2Cl)cn1 | enzyme activity | inhibitor |  |  | 10 µM | remaining activity | 96.4%
Cc1ccc(Nc2nccc(N(C)c3ccc4c(C)n(C)nc4c3)n2)cc1S(N)(=O)=O | enzyme activity | inhibitor |  |  | 0.5 µM | remaining activity | 50.1%
